Experimental data taken from ChEMBL document CHEMBL2321791, “A new cytotoxic quinolone alkaloid and a pentacyclic steroidal glycoside from the stem bark of Crataeva nurvala: study of anti-proliferative and apoptosis inducing property” (Eur J Med Chem, 2013).
Active and inactive are the calls of the source. The calls are words filed in the database; no cut-off is given here.

Tests used:
HeLa [1] = assay: Cytotoxicity against human HeLa cells; format: functional, cell-based
How it was run: (§1)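 MTT viability assay. Cells were plated at 3 × 10³ cells/well and treated in triplicate with a range of concentrations, with final DMSO at 0.2%. After 48 h incubation, MTT (0.5 mg/mL) was added for a further 4 h at 37 °C. Formazan was read by optical density at 570 nm and percentage viability calculated.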

PC-3 [2] = assay: Cytotoxicity against human PC3 cells; format: functional, cell-based; how it was run: as §1
MCF7 [3] = assay: Cytotoxicity against human MCF7 cells; format: functional, cell-based; how it was run: as §1
HeLa [4] = assay: Cell cycle arrest in human HeLa cells assessed as cells at G0 phase at 1 uM measured after 24 hrs by propidium iodide/FACS analysis (reference value: 68.6%); format: functional
HeLa [5] = assay: Cell cycle arrest in human HeLa cells assessed as cells at G1 phase at 1 uM measured after 24 hrs by propidium iodide/FACS analysis (reference value: 14.7%); format: functional
HeLa [6] = assay: Inhibition of cell migration in human HeLa cells at 80 uM for 24 hrs by wound healing assay; format: functional, cell-based
How it was run: (§2)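 Wound-healing (scratch) assay. Cells were seeded at 5.5 × 10⁵ cells/well in 6-well plates and grown overnight to a confluent monolayer. After 24 h serum starvation, the monolayer was scratched with a pipette tip, washed with serum-free medium and photographed at 0 h. Cells were then treated for 24 h in 1% serum medium with compound or DMSO vehicle. Scratched area was quantified in three random fields per treatment across three independent experiments.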

HeLa [7] = assay: Inhibition of colony formation in human HeLa cells at sub-lethal dose measured after 5 days by colony formation assay; format: functional, cell-based
How it was run: (§3)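 Clonogenic assay. Cells were seeded at 1 × 10³ cells/well in 6-well plates, and the medium was replaced after 24 h. Cells were then exposed to various concentrations of compound, alongside DMSO vehicle, for 5 days at 37 °C in 5% CO₂. Colonies were fixed with 4% paraformaldehyde, stained with 0.5% crystal violet, then counted and averaged over randomly chosen fields (n = 3).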

MCF7 [8] = assay: Inhibition of cell migration in human MCF7 cells at 80 uM for 24 hrs by wound healing assay; format: functional, cell-based; how it was run: as §2
PC-3 [9] = assay: Inhibition of cell migration in human PC3 cells at 50 uM for 24 hrs by wound healing assay; format: functional, cell-based; how it was run: as §2
PC-3 [10] = assay: Cytotoxicity against human PC3 cells at 50 uM measured after 48 hrs by MTT assay; format: cell-based; details: pc-3, 48 h; how it was run: as §1
HeLa [11] = assay: Inhibition of cell migration in human HeLa cells at 50 uM for 24 hrs by wound healing assay; format: functional, cell-based; how it was run: as §2
PC-3 [12] = assay: Inhibition of cell migration in human PC3 cells at 80 uM for 24 hrs by wound healing assay; format: functional, cell-based; how it was run: as §2
HeLa [13] = assay: Inhibition of colony formation in human HeLa cells measured after 5 days by colony formation assay; format: functional, cell-based; how it was run: as §3
HeLa [14] = assay: Cell cycle arrest in human HeLa cells assessed as cells at G0 phase at 50 uM measured after 24 hrs by propidium iodide/FACS analysis (reference value: 68.6%); format: functional
HeLa [15] = assay: Cell cycle arrest in human HeLa cells assessed as cells at G1 phase at 50 uM measured after 24 hrs by propidium iodide/FACS analysis (reference value: 14.7%); format: functional
PC-3 [16] = assay: Inhibition of colony formation in human PC3 cells at sub-lethal dose measured after 5 days by colony formation assay; format: functional, cell-based; how it was run: as §3
MCF7 [17] = assay: Inhibition of cell migration in human MCF7 cells at 50 uM for 24 hrs by wound healing assay; format: functional, cell-based; how it was run: as §2
HeLa [18] = assay: Cytotoxicity against human HeLa cells at 50 uM measured after 48 hrs by MTT assay; format: cell-based; how it was run: as §1

SMILES | Activity (HeLa [1]) | Activity (PC-3 [2]) | Activity (MCF7 [3]) | Activity (HeLa [4]) [%] | Activity (HeLa [5]) [%] | Activity (HeLa [6]) | Activity (HeLa [7]) | Activity (MCF7 [8]) | Activity (PC-3 [9]) | Activity (PC-3 [10]) | Activity (HeLa [11]) | Activity (PC-3 [12]) | Activity (HeLa [13]) | Activity (HeLa [14]) [%] | Activity (HeLa [15]) [%] | Activity (PC-3 [16]) | Activity (MCF7 [17]) | Activity (HeLa [18])
COc1cc(OC)c2c(=O)c(-c3ccccc3)cn(C)c2c1 | inactive | inactive | inactive | – | – | – | – | – | – | – | – | – | – | – | – | – | – | –
COc1cc(OC)c2c(O)c(-c3ccccc3)cnc2c1 | inactive | inactive | inactive | – | – | – | – | – | – | – | – | – | – | – | – | – | – | –
CC[C@@]1(O)C(=O)OCc2c1cc1n(c2=O)Cc2cc3ccccc3nc2-1 [CAMPTOTHECIN] | – | – | – | 68.6 | 17.7 | – | – | – | – | – | – | – | – | – | – | – | – | –
CCn1cc(-c2ccccc2)c(=O)c2c(OC)cc(OC)cc21 [CRATAEMINE] | – | – | – | – | – | Active | Active | inactive | Active | Non-toxic | Active | Active | Dose-dependent effect | 76.8 | 17.2 | Active | inactive | Non-toxic
CC(C)[C@@H]1CC[C@@H](C)[C@H]2[C@@H]1C[C@H]1[C@@H]3CC=C4C[C@@H](O[C@@H]5O[C@H](CO)[C@@H](O)[C@H](O)[C@H]5O)CC[C@]4(C)[C@H]3CC[C@]21C [CRATAENOSIDE] | – | – | – | – | – | Active | Active | inactive | Active | Non-toxic | Active | Active | Dose-dependent effect | 63.5 | 22.5 | Active | inactive | Non-toxic
